# In ChEMBL document CHEMBL1127053, “3,4-Dimethyl-4-(3-hydroxyphenyl)piperidines: opioid antagonists with potent anorectant activity” (J Med Chem, 1993):
# Tests used:
# [1] = molecular target: Kappa-type opioid receptor (Mus musculus) (UniProt P33534); assay: Antagonist activity towards U50 488 induced kappa opioid receptor by mouse writhing assay at 2.5 mg/kg subcutaneously; type: functional, organism-based; design: dose 2.5 mg/kg
# In short: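 Mouse acetic acid writhing: 0.6% acetic acid ip, writhes counted for 10 min starting 5 min after injection. 5 mice/point, ≥5 doses varied 2-fold, each mouse used once. AD50 = antagonist dose reducing agonist-induced writhing inhibition to 50%.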
# [2] = molecular target: Kappa-type opioid receptor (Cavia porcellus) (UniProt P41144); conditions: Ileum, 2 nM
# [3] = Tested for affinity against phencyclidine using [3H]phencyclidine in rat brain; type: tissue-based
# [4] = molecular target: Delta-type opioid receptor (Rattus norvegicus, UniProt P33533); assay: Binding affinity towards delta-opioid receptor by displacement of [3H]DADL in rat brain homogenates; type: tissue-based
# In short: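 Radioligand displacement. Kappa: [3H]EKC, guinea pig cortex, with fentanyl and DADL added to block mu/delta binding. Delta: [3H]DADL, rat brain homogenate.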
# [5] = molecular target: Muscarinic acetylcholine receptor; assay: Tested for affinity against muscarinic acetylcholine using [3H]quinuclidinyl benzylate in rat brain; type: tissue-based
# In short: (§1)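 Radioligand binding in cortical membranes from male Sprague-Dawley rats (110-150 g). Ligands: [3H]serotonin for 5-HT1, [3H]QNB for muscarinic, [3H]WB4101 for α1, [3H]clonidine for α2, [3H]dihydroalprenolol for β-adrenergic.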
# [6] = molecular target: T1, Adrenergic receptor alpha-2 (Rattus norvegicus, UniProt P22086+P19328+P22909); assay: Tested for affinity against alpha-2-adrenergic using [3H]clonidine in rat brain; type: tissue-based; in short: as §1
# T1 sequence (P22086 whole entry): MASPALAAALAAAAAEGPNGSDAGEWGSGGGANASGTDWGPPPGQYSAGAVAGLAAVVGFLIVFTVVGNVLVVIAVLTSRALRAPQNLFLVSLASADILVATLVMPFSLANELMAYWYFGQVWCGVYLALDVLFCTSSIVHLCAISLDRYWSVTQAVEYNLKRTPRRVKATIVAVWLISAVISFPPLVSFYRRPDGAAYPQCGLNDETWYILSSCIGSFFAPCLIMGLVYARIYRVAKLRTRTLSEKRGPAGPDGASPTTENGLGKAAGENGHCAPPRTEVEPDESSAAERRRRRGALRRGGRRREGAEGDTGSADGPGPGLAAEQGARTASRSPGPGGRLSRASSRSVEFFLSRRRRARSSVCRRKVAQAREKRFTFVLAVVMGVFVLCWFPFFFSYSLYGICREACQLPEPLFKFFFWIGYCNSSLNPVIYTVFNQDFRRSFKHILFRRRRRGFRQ
# T1 sequence (P19328 whole entry): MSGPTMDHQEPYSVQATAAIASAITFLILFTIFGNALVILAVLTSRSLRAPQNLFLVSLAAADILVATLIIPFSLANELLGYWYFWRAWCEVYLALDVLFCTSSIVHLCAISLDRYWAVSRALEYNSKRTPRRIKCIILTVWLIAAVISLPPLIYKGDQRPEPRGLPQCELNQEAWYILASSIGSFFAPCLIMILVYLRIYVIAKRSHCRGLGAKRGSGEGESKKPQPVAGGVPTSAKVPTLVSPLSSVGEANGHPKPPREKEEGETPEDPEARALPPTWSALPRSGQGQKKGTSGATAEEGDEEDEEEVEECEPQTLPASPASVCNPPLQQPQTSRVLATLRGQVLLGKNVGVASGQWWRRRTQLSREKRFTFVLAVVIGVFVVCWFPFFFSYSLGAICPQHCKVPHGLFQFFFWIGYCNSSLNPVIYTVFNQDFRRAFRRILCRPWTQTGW
# T1 sequence (P22909 whole entry): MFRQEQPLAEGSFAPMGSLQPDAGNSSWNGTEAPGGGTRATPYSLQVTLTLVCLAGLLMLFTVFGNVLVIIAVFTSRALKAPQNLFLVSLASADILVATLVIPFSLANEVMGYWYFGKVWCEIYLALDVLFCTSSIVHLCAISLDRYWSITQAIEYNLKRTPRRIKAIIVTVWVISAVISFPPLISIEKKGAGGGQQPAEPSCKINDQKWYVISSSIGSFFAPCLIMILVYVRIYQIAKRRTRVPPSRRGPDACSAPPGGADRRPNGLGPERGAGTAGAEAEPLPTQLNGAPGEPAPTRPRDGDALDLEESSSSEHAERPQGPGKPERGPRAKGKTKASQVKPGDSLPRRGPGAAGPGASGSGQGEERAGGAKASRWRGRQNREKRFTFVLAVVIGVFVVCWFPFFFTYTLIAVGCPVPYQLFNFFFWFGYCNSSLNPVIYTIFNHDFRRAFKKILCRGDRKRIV
# Sequence of Kappa-type opioid receptor (Mus musculus) (P33534 whole entry): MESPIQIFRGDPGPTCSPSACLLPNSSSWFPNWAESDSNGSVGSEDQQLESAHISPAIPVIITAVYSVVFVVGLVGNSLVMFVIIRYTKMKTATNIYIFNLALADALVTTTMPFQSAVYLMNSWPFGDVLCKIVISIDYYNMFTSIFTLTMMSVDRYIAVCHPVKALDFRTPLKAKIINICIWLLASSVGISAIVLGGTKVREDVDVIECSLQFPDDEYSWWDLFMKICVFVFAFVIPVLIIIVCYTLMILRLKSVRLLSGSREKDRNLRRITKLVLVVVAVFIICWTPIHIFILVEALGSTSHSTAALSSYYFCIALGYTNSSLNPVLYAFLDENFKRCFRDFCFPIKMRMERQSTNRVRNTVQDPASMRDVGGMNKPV
# Sequence of Delta-type opioid receptor (P33533 whole entry): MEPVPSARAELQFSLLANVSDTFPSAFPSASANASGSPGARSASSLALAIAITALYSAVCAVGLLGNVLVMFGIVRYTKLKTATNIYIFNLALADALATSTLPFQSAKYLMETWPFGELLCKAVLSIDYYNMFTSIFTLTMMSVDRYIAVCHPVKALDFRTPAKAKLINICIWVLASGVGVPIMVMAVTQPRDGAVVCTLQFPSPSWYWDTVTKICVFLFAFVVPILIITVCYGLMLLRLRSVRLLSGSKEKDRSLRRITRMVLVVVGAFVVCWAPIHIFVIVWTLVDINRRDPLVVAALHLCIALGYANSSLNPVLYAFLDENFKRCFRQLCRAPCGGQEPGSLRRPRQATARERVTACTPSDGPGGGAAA
# Sequence of Kappa-type opioid receptor (Cavia porcellus) (P41144 whole entry): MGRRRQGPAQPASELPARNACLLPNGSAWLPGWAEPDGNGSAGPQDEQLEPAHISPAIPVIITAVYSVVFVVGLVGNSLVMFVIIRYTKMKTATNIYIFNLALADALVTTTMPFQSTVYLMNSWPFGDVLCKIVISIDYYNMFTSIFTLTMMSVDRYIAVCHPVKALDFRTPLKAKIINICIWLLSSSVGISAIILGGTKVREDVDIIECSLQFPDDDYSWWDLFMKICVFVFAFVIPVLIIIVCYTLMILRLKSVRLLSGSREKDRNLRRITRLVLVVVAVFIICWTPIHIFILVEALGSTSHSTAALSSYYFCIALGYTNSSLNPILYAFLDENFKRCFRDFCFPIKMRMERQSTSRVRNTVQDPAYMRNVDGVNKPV
structure (smiles),measurement,setting,value
C[C@H]1CN(CC[C@H](O)C2CCCCC2)CC[C@@]1(C)c1cccc(O)c1,AD50,[1],0.05 mg/kg
same,Ke,[2],0.31 nM
same,IC50,[3],> 1000 nM
same,Ki,[4],5.2 nM
same,IC50,[5],> 10000 nM
same,IC50,[6],> 5000 nM
